Assay results published in the array DNA melting data of Ke et al. (doi:10.1101/2024.01.08.574731).

How the values were obtained:
[1] = folding enthalpy; higher = less favourable; fluorescence melt of hairpins on a sequencing array, two-state fit; conditions: sodium 0.088 M
Procedure, shortened: (§1)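 Melting temperature and folding enthalpy were derived from bootstrapped two-state fits. The fitted temperatures were raised by 9.35 °C to agree with UV melts, and four replicates were combined by inverse variance. The underlying data were Cy3 fluorescence images of library hairpins, with annealed Cy3 and quencher oligos, on a sequenced MiSeq flow cell in 50 mM Na-HEPES pH 8.0, 25 mM NaCl, taken in 2.5 °C steps up to 60 °C, normalised to pre-quench Cy3 and to control constructs.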

[2] = melting temperature; fluorescence melt of hairpins on a sequencing array, two-state fit, raised by 9.35 °C to match UV melts; conditions: sodium 0.088 M
Procedure, shortened: as §1

| Sequence | folding enthalpy [1] | Tm [2] |
| --- | --- | --- |
| GTAGTATCGAAAGATTAC (((..(((....)))))) | -12.9 kcal/mol | 26.1 °C |
| GTAGTCCGAAAGGAGTAC (((.(((....))).))) | -43.5 kcal/mol | 54.1 °C |
| GTAGTCGAAAGACGGTAC ((((((....)))..))) | -11.8 kcal/mol | 39.2 °C |
| GTAGTCGAAAGACTAC ((((((....)))))) | -31.9 kcal/mol | 64.1 °C |
| GTAGTCGAAAGACTCTAC ((((((....)))..))) | -12.8 kcal/mol | 36.2 °C |
| GTAGTCGGAAACGACTAC (((((((....))))))) | -41.2 kcal/mol | 64.8 °C |
| GTAGTGGCGAAAGCCTAC (((..(((....)))))) | -11.6 kcal/mol | 35.4 °C |
| GTAGTGGGAAACCACCAC ((.((((....)))).)) | -16.3 kcal/mol | 33.5 °C |
| GTAGTGGGAAACTACTGC (.(((.(....).))).) | -28.8 kcal/mol | 46 °C |
| GTAGTTGGAAACAACTAC (((((((....))))))) | -43.5 kcal/mol | 56.1 °C |
| GTAGTTGGAAACAGCTAC ((((.((....)).)))) | -29.4 kcal/mol | 42.9 °C |
| GTATAACCGAAAGGTTAC (((..(((....)))))) | -11.4 kcal/mol | 31.8 °C |
| GTATAACGAAAGTTCTAC (((.(((....))).))) | -20 kcal/mol | 31.1 °C |
| GTATAAGGAAACTTATGC (.(((((....))))).) | -18.5 kcal/mol | 31.6 °C |
| GTATACGAAAGTAGATAC ((((((....)))..))) | -10.1 kcal/mol | 24.9 °C |
| GTATACGAAAGTATCTAC ((((((....)))..))) | -18.6 kcal/mol | 32.5 °C |
| GTATACGAAAGTATGTAC ((((((....)))..))) | -12.4 kcal/mol | 30.6 °C |
| GTATCACGAAAGTGTTAC (((.(((....))).))) | -25.8 kcal/mol | 42.3 °C |
| GTATCAGGAAACTGATAC (((((((....))))))) | -39.3 kcal/mol | 54.6 °C |
| GTATCCCGAAAGGGTAC (((.(((....)))))) | -17.9 kcal/mol | 49 °C |
| GTATCCGAAAGGAATAC ((((((....))).))) | -23.2 kcal/mol | 40.4 °C |
| GTATCCGAAAGGAGATAC ((((((....)))..))) | -15.2 kcal/mol | 34.3 °C |
| GTATCGCGAAAGCGCTAC (((.(((....))).))) | -18.4 kcal/mol | 47.9 °C |

| Sequence | folding enthalpy [1] | Tm [2] |
| --- | --- | --- |
| GTATCGGGAAACCGACAC ((.((((....)))).)) | -19.5 kcal/mol | 39.3 °C |
| GTATCGGGAAACCGATGC (.(((((....))))).) | -22.2 kcal/mol | 53.3 °C |
| GTATCGGGAAACTGGTAC (((.(.(....).).))) | -17.8 kcal/mol | 32.3 °C |
| GTATCTCGAAAGAGTAC (((.(((....)))))) | -23.5 kcal/mol | 39.7 °C |
| GTATCTGGAAACAGGTAC (((.(((....))).))) | -36.2 kcal/mol | 42.7 °C |
| GTATGAGAAATCATAC ((((((....)))))) | -31.4 kcal/mol | 44.4 °C |
| GTATGAGGAAACTCACAC ((.((((....)))).)) | -14.5 kcal/mol | 29.4 °C |
| GTATGAGGAAACTTATAC ((((.((....)).)))) | -25.7 kcal/mol | 31.2 °C |
| GTATGCACGAAAGTGTAC (((..(((....)))))) | -9.37 kcal/mol | 31.1 °C |
| GTATGCGAAAGCACCTAC ((((((....)))..))) | -5.96 kcal/mol | 22.1 °C |
| GTATGCGAAAGCACTTAC ((((((....)))..))) | -13.1 kcal/mol | 35.1 °C |
| GTATGCGAAAGCATAC ((((((....)))))) | -28.3 kcal/mol | 69.2 °C |
| GTATGCGAAAGCATATAC ((((((....)))..))) | -11 kcal/mol | 42.2 °C |
| GTATGCTCGAAAGAGTAC (((..(((....)))))) | -10.5 kcal/mol | 26.7 °C |
| GTATGGGGAAACCTATAC ((((.((....)).)))) | -30.3 kcal/mol | 38.4 °C |
| GTATGTGGAAACATATAC ((((.((....)).)))) | -23.1 kcal/mol | 37.2 °C |
| GTATTACGAAAGTATTAC (((.(((....))).))) | -28.4 kcal/mol | 34.8 °C |
| GTATTAGGAAACTAATAC (((((((....))))))) | -38 kcal/mol | 46.3 °C |
| GTATTCCGAAAGGATAC (((.(((....)))))) | -19.7 kcal/mol | 38.9 °C |
| GTATTCGAAAGAATAC ((((((....)))))) | -35.7 kcal/mol | 54.6 °C |
| GTATTCGAAAGAATATAC ((((((....)))..))) | -13.8 kcal/mol | 33.5 °C |
| GTATTCGGAAACGAGTAC (((.(((....))).))) | -28.6 kcal/mol | 43.6 °C |
| GTATTGAAAAATAC (((((....))))) | -15.3 kcal/mol | 33.1 °C |

| Sequence | folding enthalpy [1] | Tm [2] |
| --- | --- | --- |
| GTATTGGGAAACCGATAC ((((.((....)).)))) | -35.7 kcal/mol | 43.6 °C |
| GTATTTCGAAAGAATAC (((.(((....)))))) | -14.1 kcal/mol | 31.1 °C |
| GTATTTGGAAACAAGTAC (((.(((....))).))) | -20.6 kcal/mol | 35.7 °C |
| GTATTTGGAAACGAATAC (((((.(....).))))) | -30.2 kcal/mol | 35.8 °C |
| GTCAAAACGAAAGTTGAC (((..(((....)))))) | -24.4 kcal/mol | 40.5 °C |
| GTCAAACGAAAGTTAGAC (((.(((....))).))) | -29.5 kcal/mol | 44.9 °C |
| GTCAAAGAAATTTGAC ((((((....)))))) | -29.1 kcal/mol | 45 °C |
| GTCAAAGGAAACTTCGAC (((.(((....))).))) | -19.4 kcal/mol | 31.1 °C |
| GTCAAATCGAAAGATGAC (((..(((....)))))) | -16.1 kcal/mol | 35.6 °C |
| GTCAACCGAAAGGTGGAC (((.(((....))).))) | -30.5 kcal/mol | 56.2 °C |
| GTCAACGAAAGTTAGGAC ((((((....)))..))) | -17.1 kcal/mol | 31.8 °C |
| GTCAACGAAAGTTCTGAC ((((((....)))..))) | -13.3 kcal/mol | 25.9 °C |
| GTCAACGAAAGTTGCGAC ((((((....)))..))) | -17.7 kcal/mol | 46.6 °C |
| GTCAACGAAAGTTGGGAC ((((((....)))..))) | -11.5 kcal/mol | 32.7 °C |
| GTCAACGAAAGTTTAGAC ((((((....)))..))) | -16.1 kcal/mol | 31.3 °C |
| GTCAACGGAAACATTGAC (((((.(....).))))) | -26.4 kcal/mol | 35.6 °C |
| GTCAACTCGAAAGAGGAC (((..(((....)))))) | -20.3 kcal/mol | 33.2 °C |
| GTCAAGGGAAACCCTGAC ((((.((....)).)))) | -33.8 kcal/mol | 43.7 °C |
| GTCAAGTCGAAAGACGAC (((..(((....)))))) | -15.4 kcal/mol | 41.9 °C |
| GTCAATCCGAAAGGAGAC (((..(((....)))))) | -20.3 kcal/mol | 32.5 °C |
| GTCAATCGAAAGATAGAC (((.(((....))).))) | -28.2 kcal/mol | 43.5 °C |
| GTCAATGGAAACATTGGC (.(((((....))))).) | -27.7 kcal/mol | 48.4 °C |
| GTCACATCGAAAGATGAC (((..(((....)))))) | -12.8 kcal/mol | 30.2 °C |

| Sequence | folding enthalpy [1] | Tm [2] |
| --- | --- | --- |
| GTCACCGAAAGGTCAGAC ((((((....)))..))) | -14.5 kcal/mol | 32.2 °C |
| GTCACCGAAAGGTTAGAC ((((((....)))..))) | -17.1 kcal/mol | 39.4 °C |
| GTCACGGGAAACCGTAAC ((.((((....)))).)) | -16.5 kcal/mol | 36.1 °C |
| GTCACTCGAAAGAGGAC (((.(((....)))))) | -23.9 kcal/mol | 45.8 °C |
| GTCACTGAAAAGTGAC ((((((....)))))) | -33.2 kcal/mol | 63.3 °C |
| GTCACTGGAAACAATGAC ((((.((....)).)))) | -21.6 kcal/mol | 35 °C |
| GTCACTGGAAACAGCGAC (((.(((....))).))) | -35.2 kcal/mol | 47.2 °C |
| GTCAGACGAAAGTCCGAC (((.(((....))).))) | -26.5 kcal/mol | 48.6 °C |
| GTCAGAGGAAACTCCGAC (((.(((....))).))) | -25.3 kcal/mol | 34.7 °C |
| GTCAGAGGAAACTCTGAC (((((((....))))))) | -37.9 kcal/mol | 61.7 °C |
| GTCAGCCCGAAAGGGGAC (((..(((....)))))) | -13.7 kcal/mol | 42.4 °C |
| GTCAGCGAAAGCTACGAC ((((((....)))..))) | -16.8 kcal/mol | 41 °C |
| GTCAGCGAAAGCTGGAC ((((((....))).))) | -14.4 kcal/mol | 53.1 °C |
| GTCAGCGAAAGCTGTGAC ((((((....)))..))) | -10.3 kcal/mol | 39.5 °C |
| GTCAGCGAAAGCTTTGAC ((((((....)))..))) | -15.3 kcal/mol | 35 °C |
| GTCAGCGGAAACGCCAAC ((..(((....)))..)) | -7.36 kcal/mol | 21.8 °C |
| GTCAGGCGAAAGCCGGAC (((.(((....))).))) | -24.7 kcal/mol | 69.1 °C |
| GTCAGGGGAAACCCCAAC ((..(((....)))..)) | -11.7 kcal/mol | 28.3 °C |
| GTCAGGGGAAACCCTAAC ((.((((....)))).)) | -14.5 kcal/mol | 29.6 °C |
| GTCAGTCGAAAGACGAC (((.(((....)))))) | -32 kcal/mol | 53.1 °C |
| GTCAGTGAAAACTGAC ((((((....)))))) | -35.6 kcal/mol | 60.5 °C |
| GTCAGTGGAAACACTGGC (.(((((....))))).) | -24.8 kcal/mol | 54.7 °C |
